This is an account of results in ChEMBL document CHEMBL1932986, “Synthesis and in vitro antimycobacterial activity of compounds derived from (R)- and (S)-2-amino-1-butanol - The crucial role of the configuration” (Eur J Med Chem, 2012).

pIC50: −log10 of the molar value. Values after ≈ are worked out from the molar mass of the structure shown. Active and inactive are the calls of the source. No cut-off for these calls is given here.

Series [1] has as its system Mycobacterium tuberculosis. Nature of the series: Antimycobacterial activity against Mycobacterium tuberculosis H37Rv after 45 days. Type of series: functional. In short, it runs like this:
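Canetti proportion method. Compound in DMSO is added to Löwenstein–Jensen egg medium before coagulation (30 min, 85 °C), tested at three levels plus a lower one where needed. Tubes are inoculated with H37Rv at 10⁵ cells/ml and incubated 45 days at 37 °C. Colony counts versus drug-free control give percentage inhibition.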

Series [2] concerns HEK-293T. Nature of the series: Cytotoxicity against human HEK293T cells after 72 hrs by MTT assay. The class given is cell-based. In short, it runs like this:
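293T cells in RPMI-1640 with 10% heat-inactivated FCS and 2 mM L-glutamine, 37 °C, 5% CO2. Cells seeded at 3.5 × 10⁵ cells/ml, grown 24 h, then exposed 72 h to DMSO-diluted compounds (final solvent ≤0.5%), ≥8 wells per concentration. MTT added 4 h, formazan dissolved in 5% HCOOH/2-propanol, absorbance read at 580 nm. IC50 obtained by sigmoidal nonlinear regression against untreated control.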

The nature of series [3]: Selectivity index, ratio of IC50 for human HEK293T cells to MIC for Mycobacterium tuberculosis H37Rv. The class given is functional, HEK-293T.
Series [4] in a line: Solubility of the compound in deionized water. Type of series: physicochemical.
Series [5] deals with Bacillus subtilis. Put plainly: Antibacterial activity against Bacillus subtilis ATCC 6633 at 50 mg/ml after 24 hrs by agar diffusion test. The class given is functional. In short, it runs like this:
(§1)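 Agar diffusion: wells in agar filled with […] DMSO solution of compound at various concentrations; diameter of clear zone around application point measured. Bacteria grown 24 h at 37 °C on nutrient agar. Compounds first screened at 50 mg/ml; those active then tested at lower concentrations. Bracketed value = lowest concentration (mg/ml) giving zone >11 mm, reported only if activity retained at ≤1.25 mg/ml.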
(A growth-free zone around the sample is the usual read-out of agar diffusion tests.)

Series [6] deals with Bacillus. Put plainly: Antibacterial activity against Bacillus idosus B 241 at 50 mg/ml after 24 hrs by agar diffusion test. The class given is functional. Particulars: for zone of inhibition at 50000 µg/mL: B 241, 24 h, read-out: DIZ. In outline: as §1
Series [7] relates to Priestia megaterium. Put plainly: Antibacterial activity against Bacillus megaterium NRRL 1353895 at 50 mg/ml after 24 hrs by agar diffusion test. The conditions noted are these: for zone of inhibition at 50000 µg/mL: NRRL 1353895, 24 h, read-out: DIZ. Type of series: functional. In outline:
as §1

In series [8] the test system is Bacillus mycoides. Put plainly: Antibacterial activity against Bacillus mycoides DSMZ 274 at 50 mg/ml after 24 hrs by agar diffusion test. The class given is functional. The conditions noted are these: for zone of inhibition at 50000 µg/mL: DSMZ 274, 24 h, read-out: DIZ. In short, it runs like this:
as §1

Series [9] concerns Bacillus cereus. Nature of the series: Antibacterial activity against Bacillus cereus ATCC 11778 at 50 mg/ml after 24 hrs by agar diffusion test. The class given is functional. Particulars: for zone of inhibition at 50000 µg/mL: ATCC 11778, 24 h, read-out: DIZ. In short, it runs like this: as §1
For series [10], the system named is Acinetobacter johnsonii. Put plainly: Antibacterial activity against Acinetobacter johnsonii ATCC 17909 at 50 mg/ml after 24 hrs by agar diffusion test. The class given is functional. The conditions noted are these: for zone of inhibition at 50000 µg/mL: ATCC 17909, 24 h, read-out: DIZ. In outline:
as §1

Series [11] deals with Staphylococcus aureus. Nature of the series: Antibacterial activity against Staphylococcus aureus NRRL B 313 at 50 mg/ml after 24 hrs by agar diffusion test. The class given is functional. The conditions noted are these: for zone of inhibition at 50000 µg/mL: NRRL B 313, 24 h, read-out: DIZ. In outline: (§2)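 Agar diffusion: bacteria grown 24 h at 37 °C on nutrient agar. Wells in the agar are filled with […] of compound solution in DMSO at various concentrations. The diameter of the clear zone around the application point is measured. Bracketed values give the lowest concentration (mg/ml) that produces a zone >11 mm. A first screen is run at 50 mg/ml.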

Series [12] relates to Micrococcus luteus. Put plainly: Antibacterial activity against Sarcina lutea ATCC 9341 at 50 mg/ml after 24 hrs by agar diffusion test. The class given is functional. Particulars: for zone of inhibition at 50000 µg/mL: ATCC 9341, 24 h, read-out: DIZ. In outline: as §2
Series [13] deals with Micrococcus luteus. Put plainly: Antibacterial activity against Micrococcus luteus ATCC 9631 at 50 mg/ml after 24 hrs by agar diffusion test. Particulars: for zone of inhibition at 50000 µg/mL: ATCC 9631, 24 h, read-out: DIZ. Type of series: functional. In outline: as §1
The test system of series [14] is Escherichia coli. Nature of the series: Antibacterial activity against Escherichia coli ATCC 8739 at 50 mg/ml after 24 hrs by agar diffusion test. Type of series: functional. In outline: as §1
Series [15] concerns Candida tropicalis. Nature of the series: Antifungal activity against Candida tropicalis ATCC 20336 at 50 mg/ml after 72 hrs by agar diffusion test. Particulars: for zone of inhibition at 50000 µg/mL: ATCC 20336, 72 h, read-out: DIZ. The class given is functional. In short, it runs like this: (§3)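 Agar diffusion: yeasts grown on yeast peptone dextrose agar and fungi on potato dextrose agar. Wells are filled with […] of compound solution in DMSO at various concentrations, and the clear-zone diameter is measured. Bracketed values give the lowest concentration (mg/ml) that produces a zone >11 mm. A first screen is run at 50 mg/ml.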

Series [16] relates to Saccharomyces cerevisiae. Nature of the series: Antifungal activity against Saccharomyces cerevisiae ATCC 9763 at 50 mg/ml after 72 hrs by agar diffusion test. Type of series: functional. The conditions noted are these: for zone of inhibition at 50000 µg/mL: ATCC 9763, 72 h, read-out: DIZ. In short, it runs like this: as §3
The test system of series [17] is Penicillium chrysogenum. Put plainly: Antifungal activity against Penicillium chrysogenum CECT 2802 at 50 mg/ml after 72 hrs by agar diffusion test. The class given is functional. In short, it runs like this:
as §3

For series [18], the system named is Mycobacterium tuberculosis. Put plainly: Ratio of ethambutol dihydrochloride MIC to compound MIC for Mycobacterium tuberculosis H37Rv. The class given is functional.

Broadly, the MIC is the least concentration at which growth counts as inhibited. Low readings indicate inhibition by little substance, high ones a need for much substance. A word on the pIC50: it is the IC50 on a negative log10 scale, so that one unit is a factor of ten. A lower pIC50 goes with a high IC50. One may read the solubility as the concentration that dissolves in the medium under given conditions. Low readings indicate little dissolved substance, high ones much dissolved substance. In the case of `CC[C@H](CO)NC(=O)c1ccc(N(C)C)cc1`, in series [1], it took 8.46 µM (≈ 2 µg/mL) to inhibit growth (MIC). In series [2], this compound gave a pIC50 of 3.76. In [3], the “Selectivity Index” value is on record as 20.5. The amount in solution in series [4] (solubility) came to 1500 µg/mL (≈ 6.35 mM). Besides, the “diameter of the inhibition zone (DIZ)” value in series [5], in series [6], in series [7], in series [8], in series [9] and in series [10] was “inactive” in each case. The “diameter of the inhibition zone (DIZ)” value in series [11], in series [12], in [13], in series [14], in series [15] and in series [16] was “inactive” in each case. For the same compound, the “diameter of the inhibition zone (DIZ)” value in series [17] was “inactive”.

`CC[C@H](CO)NC(=O)c1ccccc1C(=O)N[C@H](CC)CO` came in with an MIC in series [1] of 0.65 µM (≈ 0.2 µg/mL). Besides, the pIC50 in series [2] was 3.61. For the same compound, in [3], the “Selectivity Index” value worked out at 375.4. The same compound gave a solubility in [4] of 46000 µg/mL (≈ 149 mM). The Ratio in series [18] stood at 5. The “diameter of the inhibition zone (DIZ)” value in series [5], in series [6], in [7], in series [8], in series [9] and in series [10] was “inactive” each time. Also, the “diameter of the inhibition zone (DIZ)” value in series [11], in [12], in series [13], in [14], in [15] and in [16] was “inactive” in each case. The “diameter of the inhibition zone (DIZ)” value in [17] was “inactive”.

`CCNC(=O)N[C@H](CC)CO` yielded an MIC in [1] of 1.25 µM (≈ 0.2 µg/mL). Besides, the negative logarithm of the IC50 (pIC50) in [2] was 3.94. Moreover, the “Selectivity Index” value in series [3] came to 91.2. Also, in series [4], the solubility came to 215000 µg/mL (≈ 1340 mM). Moreover, the Ratio in series [18] is 5. Moreover, the “diameter of the inhibition zone (DIZ)” value in series [5], in [6], in series [7], in [8], in series [9] and in series [10] was “inactive” throughout. Also, the “diameter of the inhibition zone (DIZ)” value in series [11], in series [12], in [13], in series [14], in [15] and in [16] was “inactive” throughout. For the same compound, the “diameter of the inhibition zone (DIZ)” value in series [17] is “inactive”.

`CC[C@H](CO)NP(=O)(c1ccccc1)c1ccccc1` had an MIC in series [1] of 0.69 µM (≈ 0.2 µg/mL). In addition, in [2], the pIC50 is 3.81. Further, the “Selectivity Index” value in series [3] worked out at 224.6. In addition, the solubility in [4] is under 1000 µg/mL. In addition, the Ratio in [18] amounted to 5. For the same compound, the zone of inhibition at 50000 µg/mL in series [5] (ATCC 6633, 24 h, read-out: DIZ) is 18 mm; in [6] it was 15 mm; in series [7] it was 16 mm; in [8], 15 mm; in series [9] it was 15 mm; in series [10], 17 mm. The zone of inhibition at 50000 µg/mL in series [11] was 18 mm; in [12], 18 mm; in [13] it was 15 mm; in series [15] it was 22 mm; in series [16] it was 16 mm. Besides, the “diameter of the inhibition zone (DIZ)” value in series [14] was “inactive”.

Turning to `CC[C@H](CO)NC(=O)c1ccccc1O`, the MIC in [1] stood at 0.96 µM (≈ 0.201 µg/mL). The negative logarithm of the IC50 (pIC50) in series [2] is 3.59. Besides, the “Selectivity Index” value in [3] was determined as 267.7. Further, the concentration in solution in series [4] (solubility) came to 2000 µg/mL (≈ 9.56 mM). Besides, the Ratio in [18] was 5. For the same compound, the “diameter of the inhibition zone (DIZ)” value in series [5], in [14] and in series [17] was “inactive” each time. Further, the zone of inhibition at 50000 µg/mL was 11 mm in series [6]; 13 mm in [7]; 12 mm in series [8]; 11 mm in series [9]; 13 mm in series [10]; 11 mm in series [11]. Further, the zone of inhibition at 50000 µg/mL turned out to be 13 mm in series [12], 11 mm in [13], 13 mm in series [15] and 15 mm in series [16].

`CC[C@H](CO)N1Cc2ccccc2C1=O` gave an MIC in [1] of 0.97 µM (≈ 0.199 µg/mL). The pIC50 in series [2] is 4.05. The “Selectivity Index” value in series [3] is 91.8. Also, the solubility in series [4] is 1000 µg/mL (≈ 4.87 mM). The Ratio in [18] is 5. For the same compound, the “diameter of the inhibition zone (DIZ)” value in [5], in series [6], in series [7], in series [8], in series [9] and in series [10] was “inactive” in each case. The “diameter of the inhibition zone (DIZ)” value in series [11], in series [12], in [13], in series [14], in series [15] and in series [16] was “inactive” each time. The “diameter of the inhibition zone (DIZ)” value in series [17] is “inactive”.
